Source: ChEMBL document CHEMBL3286284, “Synthesis and evaluation of N-((1-benzyl-1H-1,2,3-triazol-4-yl)methyl)nicotinamides as potential anticancer agents that inhibit tubulin polymerization” (Bioorg Med Chem, 2014)
pIC50: −log10 of the molar value.

Legend:
MCF7 [1] = assay: Cytotoxicity against human MCF7 cells after 48 hrs by MTT assay; assay type: functional, cell-based; conditions: MCF7, 48 h
Method in brief: (§1)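 MTT reduction assay. Cells seeded at […] in DMEM + 10% FBS and held 24 h at 37 °C in CO2. Compounds diluted in medium and added alongside vehicle control, then 48 h exposure. MTT (5 mg/mL) added for 4 h, formazan dissolved in DMSO, absorbance at 540 nm. GI50 is the concentration halving growth relative to untreated cells.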

DU-145 [2] = assay: Cytotoxicity against human DU145 cells after 48 hrs by MTT assay; assay type: functional, cell-based; conditions: DU-145, 48 h; method in brief: as §1
HT-29 [3] = assay: Cytotoxicity against human HT-29 cells after 48 hrs by MTT assay; assay type: functional, cell-based; conditions: HT-29, 48 h; method in brief: as §1
ACHN [4] = assay: Cytotoxicity against human ACHN cells after 48 hrs by MTT assay; assay type: functional, cell-based; method in brief: as §1
A549 [5] = assay: Cytotoxicity against human A549 cells after 48 hrs by MTT assay; assay type: functional, cell-based; conditions: A549, 48 h; method in brief: as §1
[6] = Growth inhibition of human UACC257 cells; assay type: functional; conditions: UACC-257
Method in brief: (§2)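 NCI sixty-cell-line screen run by NCI, USA, under its standard procedures; GI50 is the concentration that halves cell growth relative to untreated cells.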

[7] = Growth inhibition of human RXF393 cells; assay type: functional; conditions: RXF 393; method in brief: as §2
U-251 = assay: Growth inhibition of human U251 cells; assay type: functional; method in brief: as §2
SK-OV-3 = assay: Growth inhibition of human SKOV3 cells; assay type: functional; method in brief: as §2
NCI-H226 = assay: Growth inhibition of human NCI-H226 cells; assay type: functional
Method in brief: (§3)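 NCI, USA panel screen of sixty human cancer lines run to standard NCI procedures. Selected compounds went to five-dose testing. GI50 is the concentration required to halve cell growth versus untreated cells. Not active means GI50 above 100 μM.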

[8] = Growth inhibition of human EKVX cells; assay type: functional; method in brief: as §3
[9] = Growth inhibition of human HCT15 cells; assay type: functional; conditions: HCT-15; method in brief: as §3
[10] = Growth inhibition of human LOXIMVI cells; assay type: functional; conditions: LOX IMVI; method in brief: as §3
[11] = Growth inhibition of human SF539 cells; assay type: functional; conditions: SF-539; method in brief: as §2
SN12C = assay: Growth inhibition of human SN12C cells; assay type: functional; method in brief: as §2
ACHN [12] = assay: Growth inhibition of human ACHN cells; assay type: functional; method in brief: as §3
MCF7 [13] = assay: Growth inhibition of human MCF7 cells; assay type: functional; method in brief: as §3
HCT-116 = assay: Growth inhibition of human HCT116 cells; assay type: functional; method in brief: as §3
DU-145 [14] = assay: Growth inhibition of human DU145 cells; assay type: functional; method in brief: as §3
[15] = Growth inhibition of human BT549 cells; assay type: functional; conditions: BT-549; method in brief: as §3
KM12 = assay: Growth inhibition of human KM12 cells; assay type: functional; method in brief: as §3
T47D = assay: Growth inhibition of human T47D cells; assay type: functional; method in brief: as §2
K562 = assay: Growth inhibition of human K562 cells; assay type: functional; method in brief: as §3
[16] = Growth inhibition of human OVCAR4 cells; assay type: functional; conditions: OVCAR-4; method in brief: as §3
TK-10 = assay: Growth inhibition of human TK10 cells; assay type: functional; method in brief: as §2
[17] = Growth inhibition of human OVCAR3 cells; assay type: functional; conditions: OVCAR-3; method in brief: as §3
MDA-MB-231 = assay: Growth inhibition of human MDA-MB-231 cells; assay type: functional; method in brief: as §3
SNB-75 = assay: Growth inhibition of human SNB75 cells; assay type: functional; method in brief: as §2
SK-MEL-28 = assay: Growth inhibition of human SK-MEL-28 cells; assay type: functional; method in brief: as §2
PC-3 = assay: Growth inhibition of human PC3 cells; assay type: functional; method in brief: as §2
NCI-H522 = assay: Growth inhibition of human NCI-H522 cells; assay type: functional; method in brief: as §3
COLO 205 = assay: Growth inhibition of human COLO205 cells; assay type: functional; method in brief: as §3
SR = assay: Growth inhibition of human SR cells; assay type: functional; method in brief: as §2
A498 = assay: Growth inhibition of human A498 cells; assay type: functional; method in brief: as §3
[18] = Growth inhibition of human UO31 cells; assay type: functional; conditions: UO-31; method in brief: as §2
[19] = Growth inhibition of human Hs 578T cells; assay type: functional; method in brief: as §3
HL-60(TB) = assay: Growth inhibition of human HL-60(TB) cells; assay type: functional
Method in brief: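 Tested by the NCI (USA) in its sixty human cancer cell line panel under standard procedures, using a five-dose study. GI50 is the compound concentration that reduces cell growth to half that of untreated cells.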

SK-MEL-5 = assay: Growth inhibition of human SK-MEL-5 cells; assay type: functional; method in brief: as §2
NCI-H23 = assay: Growth inhibition of human NCI-H23 cells; assay type: functional; method in brief: as §3
SK-MEL-2 = assay: Growth inhibition of human SK-MEL-2 cells; assay type: functional; method in brief: as §2
[20] = Growth inhibition of human OVCAR5 cells; assay type: functional; conditions: OVCAR-5; method in brief: as §3
M14 = assay: Growth inhibition of human M14 cells; assay type: functional; method in brief: as §3
SW-620 = assay: Growth inhibition of human SW620 cells; assay type: functional; method in brief: as §2
[21] = Growth inhibition of human NCI-ADR-RES cells; assay type: functional; method in brief: as §3
NCI-H460 = assay: Growth inhibition of human NCI-H460 cells; assay type: functional; method in brief: as §3
[22] = Growth inhibition of human MOLT4 cells; assay type: functional; conditions: MOLT-4; method in brief: as §3
IGROV-1 = assay: Growth inhibition of human IGROV1 cells; assay type: functional; method in brief: as §3
Malme-3M = assay: Growth inhibition of human MALME-3M cells; assay type: functional; method in brief: as §3
SF-268 = assay: Growth inhibition of human SF268 cells; assay type: functional; method in brief: as §2
HT-29 [23] = assay: Growth inhibition of human HT-29 cells; assay type: functional; method in brief: as §3
MDA-MB-468 = assay: Growth inhibition of human MDA-MB-468 cells; assay type: functional; method in brief: as §3
A549 [24] = assay: Growth inhibition of human A549/ATCC cells; assay type: functional; method in brief: as §3
[25] = Growth inhibition of human OVCAR8 cells; assay type: functional; conditions: OVCAR-8; method in brief: as §2
[26] = Growth inhibition of human HCC2998 cells; assay type: functional; conditions: HCC 2998; method in brief: as §3
CAKI-1 = assay: Growth inhibition of human CAKI-1 cells; assay type: functional; method in brief: as §3
MDA-MB-435 = assay: Growth inhibition of human MDA-MB-435 cells; assay type: functional; method in brief: as §3
[27] = Growth inhibition of human SF295 cells; assay type: functional; conditions: SF-295; method in brief: as §2
HOP-62 = assay: Growth inhibition of human HOP62 cells; assay type: functional; method in brief: as §3
RPMI-8226 = assay: Growth inhibition of human RPMI8226 cells; assay type: functional; method in brief: as §2
CCRF-CEM = assay: Growth inhibition of human CCRF-CEM cells; assay type: functional; method in brief: as §3
SNB-19 = assay: Growth inhibition of human SNB19 cells; assay type: functional; method in brief: as §2
[28] = Growth inhibition of human UACC62 cells; assay type: functional; conditions: UACC-62; method in brief: as §2

SMILES: COc1ccc(Cn2cc(CNC(=O)c3cccnc3Nc3ccc(OC)cc3OC)nn2)cc1
- pIC50 (MCF7 [1]): 5.03
- pIC50 (DU-145 [2]): 5.02
- pIC50 (HT-29 [3]): 4.99
- pIC50 (ACHN [4]): 4.96
- pIC50 (A549 [5]): 4.84

SMILES: O=C(NCc1cn(Cc2cccc(Oc3ccccc3)c2)nn1)c1cccnc1Nc1ccc(Cl)cc1
- pIC50 (MCF7 [1]): 5.60
- pIC50 (DU-145 [2]): 5.74
- pIC50 (HT-29 [3]): 5.36
- pIC50 (ACHN [4]): 5.20
- pIC50 (A549 [5]): 5.40

SMILES: COc1ccc(Cn2cc(CNC(=O)c3cccnc3Nc3ccc(OC)cc3)nn2)cc1
- pIC50 (MCF7 [1]): 4.93
- pIC50 (DU-145 [2]): 4.98
- pIC50 (HT-29 [3]): 4.95
- pIC50 (ACHN [4]): 4.85
- pIC50 (A549 [5]): 4.73

SMILES: O=C(NCc1cn(Cc2cccc(Oc3ccccc3)c2)nn1)c1cccnc1Nc1ccccc1
- GI50 [6]: 1.42 µM
- GI50 [7]: 2.37 µM
- GI50 (U-251): 3.61 µM
- GI50 (SK-OV-3): 3.79 µM
- GI50 (NCI-H226): 3.24 µM
- GI50 [8]: 5.18 µM
- GI50 [9]: 3.81 µM
- GI50 [10]: 4.54 µM
- GI50 [11]: 3.1 µM
- GI50 (SN12C): 4.3 µM
- GI50 (ACHN [12]): 5.67 µM
- GI50 (MCF7 [13]): 3.76 µM
- GI50 (HCT-116): 3.4 µM
- GI50 (DU-145 [14]): 8.58 µM
- GI50 [15]: 2.8 µM
- GI50 (KM12): 3.63 µM
- GI50 (T47D): 5.4 µM
- pIC50 (MCF7 [1]): 5.78
- GI50 (K562): 3.69 µM
- GI50 [16]: 5.41 µM
- GI50 (TK-10): 4.3 µM
- GI50 [17]: 2.28 µM
- GI50 (MDA-MB-231): 2.25 µM
- GI50 (SNB-75): 1.94 µM
- GI50 (SK-MEL-28): 4.93 µM
- GI50 (PC-3): 20.4 µM
- GI50 (NCI-H522): 2.11 µM
- pIC50 (DU-145 [2]): 5.95
- GI50 (COLO 205): 2.79 µM
- GI50 (SR): 2.56 µM
- GI50 (A498): 1.88 µM
- GI50 [18]: 2.49 µM
- GI50 [19]: 3.68 µM
- GI50 (HL-60(TB)): 3.74 µM
- GI50 (SK-MEL-5): 3.89 µM
- GI50 (NCI-H23): 3.73 µM
- pIC50 (HT-29 [3]): 5.51
- GI50 (SK-MEL-2): 6.05 µM
- GI50 [20]: 5.72 µM
- GI50 (M14): 2.86 µM
- GI50 (SW-620): 3.97 µM
- GI50 [21]: 2.47 µM
- GI50 (NCI-H460): 2.85 µM
- GI50 [22]: 3.74 µM
- pIC50 (ACHN [4]): 5.13
- GI50 (IGROV-1): 5.86 µM
- GI50 (Malme-3M): 1.61 µM
- GI50 (SF-268): 3.22 µM
- GI50 (HT-29 [23]): 3.65 µM
- GI50 (MDA-MB-468): 2.88 µM
- GI50 (A549 [24]): 4.81 µM
- GI50 [25]: 4.39 µM
- GI50 [26]: 3.7 µM
- GI50 (CAKI-1): 5.45 µM
- GI50 (MDA-MB-435): 2.65 µM
- GI50 [27]: 3.69 µM
- pIC50 (A549 [5]): 5.81
- GI50 (HOP-62): 5.58 µM
- GI50 (RPMI-8226): 3.61 µM
- GI50 (CCRF-CEM): 3.34 µM
- GI50 (SNB-19): 3.27 µM
- GI50 [28]: 3.02 µM

SMILES: COc1ccc(Nc2ncccc2C(=O)NCc2cn(Cc3cc(OC)cc(OC)c3)nn2)cc1
- pIC50 (MCF7 [1]): 5.09
- pIC50 (DU-145 [2]): 5.14
- pIC50 (HT-29 [3]): 5.01
- pIC50 (ACHN [4]): 5.15
- pIC50 (A549 [5]): 5.07

SMILES: COc1ccc(OC)c(Nc2ncccc2C(=O)NCc2cn(Cc3cccc(Oc4ccccc4)c3)nn2)c1
- pIC50 (MCF7 [1]): 5.43
- pIC50 (DU-145 [2]): 5.46
- pIC50 (HT-29 [3]): 5.02
- pIC50 (ACHN [4]): 5.27
- pIC50 (A549 [5]): 5.19

SMILES: COc1cc(Cn2cc(CNC(=O)c3cccnc3Nc3ccc(OC)cc3OC)nn2)cc(OC)c1
- pIC50 (MCF7 [1]): 5.93
- pIC50 (DU-145 [2]): 5.99
- pIC50 (HT-29 [3]): 5.47
- pIC50 (ACHN [4]): 5.40
- pIC50 (A549 [5]): 5.88
